Screening results as filed in PubChem.
An excerpt weighted towards active compounds, which were near 2.1% of everything screened.
ABCG2 inh: blocks JC-1 efflux by human ABCG2 transporter | IgMXP3 cells, flow cytometry | AID 1325 | inhibition, % at 6.6 µM | hit rate 0.1% among 190,000;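 active means inhibition above 80%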;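 further: 0% = DMSO and 100% = nicardipine control wells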
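Read-out basis: Efflux inhibition in percent versus controls | Test system: ABCG2 IgMXP3 and barcoded ABCB1 CCRF-Adr cell mix | Quantity: 3 million cells/mL in well | Schedule: 10 min at 25 °C | Control set: Nicardipine as high control, DMSO as low control | Reagent: JC-1 as fluorescent efflux pump substrate | Signal: Flow cytometry of retained JC-1 fluorescence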
ABCB1 inh: blocks JC-1 efflux by human ABCB1 transporter. inhibition, % at 6.6 µM. P08183. hit rate 0.067% among 190,000. CCRF-Adr cells, flow cytometry. AID 1326; in the data active means inhibition above about 40%;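 further: 0% = vehicle and 100% = reference inhibitor; higher value means more JC-1 retained so stronger ABCB1 efflux block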
Target sequence (P08183 whole entry, looked up): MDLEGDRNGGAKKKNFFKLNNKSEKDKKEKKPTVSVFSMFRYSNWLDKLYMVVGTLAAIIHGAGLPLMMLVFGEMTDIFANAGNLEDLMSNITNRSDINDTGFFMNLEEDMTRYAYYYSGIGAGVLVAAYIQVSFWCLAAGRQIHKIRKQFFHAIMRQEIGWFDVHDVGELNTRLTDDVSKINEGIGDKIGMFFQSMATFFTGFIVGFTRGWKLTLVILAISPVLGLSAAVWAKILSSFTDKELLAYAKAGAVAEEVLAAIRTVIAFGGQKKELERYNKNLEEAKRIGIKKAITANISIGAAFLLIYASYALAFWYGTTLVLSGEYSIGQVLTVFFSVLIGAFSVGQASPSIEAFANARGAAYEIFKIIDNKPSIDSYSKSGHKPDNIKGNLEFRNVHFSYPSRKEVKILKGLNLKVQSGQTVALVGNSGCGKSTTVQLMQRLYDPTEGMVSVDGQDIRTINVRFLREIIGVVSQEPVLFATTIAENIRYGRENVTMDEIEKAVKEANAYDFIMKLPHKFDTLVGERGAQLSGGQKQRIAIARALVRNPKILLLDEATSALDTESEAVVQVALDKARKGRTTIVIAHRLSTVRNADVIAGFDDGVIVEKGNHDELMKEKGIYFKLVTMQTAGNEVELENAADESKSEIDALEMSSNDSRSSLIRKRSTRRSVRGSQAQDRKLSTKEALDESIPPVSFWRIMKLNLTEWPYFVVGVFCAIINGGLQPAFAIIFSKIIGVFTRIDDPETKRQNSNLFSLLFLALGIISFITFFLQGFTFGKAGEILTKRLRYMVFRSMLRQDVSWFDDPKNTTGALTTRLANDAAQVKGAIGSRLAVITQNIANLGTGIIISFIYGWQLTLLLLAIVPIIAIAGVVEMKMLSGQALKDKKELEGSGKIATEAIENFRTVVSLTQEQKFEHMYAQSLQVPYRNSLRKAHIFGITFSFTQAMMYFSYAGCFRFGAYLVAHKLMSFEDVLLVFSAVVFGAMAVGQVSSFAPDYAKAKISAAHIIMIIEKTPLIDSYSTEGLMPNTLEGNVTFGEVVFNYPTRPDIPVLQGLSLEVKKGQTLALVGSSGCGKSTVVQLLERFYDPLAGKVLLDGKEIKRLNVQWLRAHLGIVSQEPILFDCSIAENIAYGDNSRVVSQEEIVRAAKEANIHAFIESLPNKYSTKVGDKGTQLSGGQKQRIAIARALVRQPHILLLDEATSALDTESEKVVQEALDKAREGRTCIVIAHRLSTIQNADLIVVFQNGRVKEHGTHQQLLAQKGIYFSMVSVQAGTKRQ
Autophagy HCS: alters autophagy in cells; MEF GFP-LC3 puncta imaging; test concentration mostly 10 µM; calls only at 10 µM (by protocol); hit rate 0.98% among 190,000;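 active means percentage of spot-positive cells more than 3 SD above its plate mean, without a fluorescence outlier flag or 80% toxicity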;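 further: spot-positive cell cutoff set from DMSO-treated cells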
Arbovirus inh: blocks arbovirus infection. arbovirus infection cell-based antiviral screen. inhibition, % at 10 µM. hit rate 0.37% among 200,000; in the data active means inhibition above about 30%
MT stabilizer: microtubule stabilization, imaging screen; HeLa tubulin immunostaining HCS, 24 h; share of cells brighter than vehicle mean+2SD; hit rate 0.83% among 200,000; % tubulin-high responders, % at 10 µM;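 active means plate Z-score above 3 for both tubulin-high and condensed-nucleus cell shares, with cell loss under 80%, at 10 µM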;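 further: anti alpha tubulin signal scored within the nucleus-defined area of each cell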
bCat nuc transl: alters nuclear translocation of beta-catenin in HeLa cells; immunofluorescence imaging; nuclear translocation activity, % at 5 µM; hit rate 0.3% among 190,000;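 active means nuclear translocation activity above 50% at 5 µM, with a well cell count of 50 or more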;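 further: per-cell ratio of nuclear to cytoplasmic median beta-catenin stain intensity; plate controls were DMSO negative control for no effect and GSK-3 inhibitor IX positive control for full effect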
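Test system: human HeLa cell line; Doses: 5 µM primary, 0.02–20 µM confirmation; Incubation: 24 h compound exposure, 37°C; Detection: beta-catenin immunofluorescence imaging with DAPI; Read-out: beta-catenin nuclear/cytoplasmic ratio, % activation.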
Starred values were filed as active, the others as inactive; i = inactive; / = no result shown; + = active, no number.

SMILES	ABCG2 inh	ABCB1 inh	Autophagy HCS	Arbovirus inh	MT stabilizer	bCat nuc transl
COc1ccc(C(CCN2CCCC2)c2c(OC)cc(OC)c3c(-c4ccccc4)cc(=O)oc23)cc1 (stereo not given)	/	/	/	/	/	-1
O=C(Nc1cc(S(=O)(=O)N2CCCCC2)ccc1O)c1ccccc1NS(=O)(=O)c1ccc(F)cc1	0	0	i	20	4	0
CCn1ncc(C2=NOC(C(=O)NCc3ccccc3)C2)c1C (stereo not given)	0	0	i	-10	31*	64*
COc1ccc2nc(NC(=O)CS(=O)(=O)Cc3ccccc3)sc2c1	2	0	+	7	12	-2
O=c1/c(=C\c2cccn2-c2ccccc2)sc2nc3ccccc3n12	-1	0	+	-5	7	-2
O=C(CCS(=O)(=O)c1ccc(Br)cc1)N1CCN(c2ccccc2)CC1	2	1	+	4	5	0
COc1cccc(C2CC(=O)NC(SC)=C2C#N)c1 (stereo not given)	3	-1	i	1	4	/
Oc1ccc(C(c2nnnn2C2CCCCC2)N2CCOCC2)cc1 (stereo not given)	1	1	i	6	2	-1
CSC(=O)NC12CC3CC(CC(C)(C3)C1)C2	1	0	i	3	5	-6
CCOc1ccc2c(c1)-c1c(ssc1=S)C(C)(C)N2C(=O)c1ccco1	-1	0	i	-10	13	68*
COc1ccc(-c2noc(=O)n2Cc2cc(C)ccc2C)cc1	3	1	i	-3	11*	4
O=C(NCCCl)Nc1cc([N+](=O)[O-])ccc1Cl	27	1	i	12	5	0
COc1ccc(Sc2nc(-c3ccccc3)ncc2C(=O)O)cc1	5	0	i	7	1	-3
CCOc1ccc2nc(N3C(=O)/C(=C/c4ccccc4)NC3=S)sc2c1	-13	-2	+	-17	4	0
COc1cccc(CN2CCN(CCc3ccccc3)C(CCO)C2)c1OC (stereo not given)	1	0	i	-2	1	2
O=C(CSc1nc2ccccc2c(=O)n1CCCN1CCOCC1)c1c[nH]c2ccccc12	1	0	+	-8	4	1
COc1cccc(/C=N/n2c(-c3n[nH]c4c3CCC4)n[nH]c2=S)c1O	1	0	i	-19	5	1
Clc1ccc(-c2nnc(Sc3nc4ccccc4o3)c3ccccc23)cc1	-2	-1	i	-30	11	-3
CC(OC(=O)C1=NNC(=O)CC1)C(=O)Nc1ncc(Cl)cc1Cl (stereo not given)	2	0	i	1	2	-3
FC(F)(F)c1cccc(Oc2ccc3c(C(F)(F)F)cc(C(F)(F)F)nc3n2)c1	38	-1	i	51*	1	/
O=C(Nc1ccc(/C=C/c2nc3ccccc3o2)cc1)c1c(F)cccc1F	-6	-1	i	-23	2	2
CC(C)n1cc(/C=C2/NC(=O)N(c3cccc(Cl)c3)C2=O)c2ccccc21	0	0	+	-21	20	0
N#Cc1cccc(NC(=O)CSc2ccccc2)c1	42	0	i	5	2	/
Cc1ccccc1C(=O)c1cccn1CC(=O)NCCN1CCN(c2cccc(C)c2C)CC1	1	1	+	-38	1	2
COc1cc(CN(C2CCCCC2C)S(=O)(=O)c2ccc(S(=O)(=O)NC3CC3)cc2)cc(OC)c1OC (stereo not given)	5	5	i	1	3	1
SMILES	ABCG2 inh	ABCB1 inh	Autophagy HCS	Arbovirus inh	MT stabilizer	bCat nuc transl
COC(=O)Cn1c2ccc(OC)cc2c2nc3ccccc3nc21	6	1	i	-8	6	-5
Clc1ccc(-c2nn3c(-c4ccccc4)nnc3s2)cc1	5	0	i	-4	4	1
COc1ccc(/C=N/n2c(SC)nnc2-c2ccccc2)cc1C	16	0	i	-24	27*	2
O=C(c1cc(-c2cccs2)nc2ccccc12)N1CCN(S(=O)(=O)c2ccccc2)CC1	1	2	i	-7	3	-7
Cc1ccc(S(=O)(=O)N(CC(=O)N=Nc2c(O)[nH]c3ccccc23)c2cccc(C)c2)cc1	0	1	i	-3	19*	64*
COc1ccc(NS(=O)(=O)c2cc(NC(=O)c3cc(F)c(F)c(F)c3F)ccc2N2CCCC2)cc1	/	/	/	/	/	0
CC1=C(C#N)c2nc(N)c(C#N)c(C)c2/C1=C\c1ccc(C)cc1	4	2	+	-10	3	0
Cc1ccc(NC(=O)c2ccccc2[N+](=O)[O-])nc1	6	2	i	-14	7	-2
COc1cc(C(=O)N/N=C/c2cc([N+](=O)[O-])cs2)cc(OC)c1OC	15	/	i	-17	20*	29
Cc1cccc(NC(=O)c2cc(-c3ccc(C)s3)nc3ccccc23)n1	2	3	+	-23	4	-1
N=c1n(CCOc2ccccc2)c2ccccc2n1CCN1CCOCC1	1	0	+	1	1	-5
Cc1sc2ncnc(N3CCN(C(=O)c4ccco4)CC3)c2c1C	2	1	i	-4	1	1
COc1ccc(/C=N/NC(=O)CCn2cnc(-c3ccccc3)c2-c2ccccc2)cc1OC	19	5	i	2	22*	46
Cc1nc(C(F)(F)F)ccc1C(=O)Nc1ccccc1F	/	/	/	/	/	-2
CSc1nnnn1-c1c(C)cccc1C	/	/	/	/	/	0
Cc1nn(CC#N)c(=O)n1-c1ccc(C(C)C)cc1	4	0	i	9	2	1
CCNS(=O)(=O)c1ccc(CCC(=O)NCc2ccc(C)cc2)cc1	1	0	+	0	5	-1
Cc1cccc(CN2CCN(Cc3cccc(-n4cccn4)c3)CC2CCO)n1 (stereo not given)	2	2	+	6	2	0
CCCc1nc2oc(C(=O)c3ccccc3)c(N)c2c2c1COC(C)(C)C2	4	1	i	3	1	/
Cc1c(Cl)cccc1NC(=S)N1CCN(c2ccccn2)CC1	0	0	i	0	3	-1
COc1ccccc1/C=C/C(=O)OCC(=O)Nc1cc(C(F)(F)F)ccc1N1CCOCC1	7	1	i	-13	19*	0
CCCC(=O)Nc1cc(Cl)ccc1N1CCN(C(=O)CC)CC1	1	1	i	12	3	-5
CC(=O)Nc1ccc(NS(=O)(=O)c2ccccc2)cc1	11	1	+	6	2	-4
COc1cc(/C=C2\SC(=O)N(CCNC(=O)c3sc4cc(F)ccc4c3Cl)C2=O)cc(OC)c1OC	11	1	+	-16	4	2
CCCC(=O)N1CCN(c2ccc(NC(=O)c3cc4ccccc4o3)cc2Cl)CC1	-4	0	i	-41	5	0
